The target in one data set is T1, Streptokinase (Streptococcus pyogenes, UniProt P96471).
T1 sequence (P96471 whole entry): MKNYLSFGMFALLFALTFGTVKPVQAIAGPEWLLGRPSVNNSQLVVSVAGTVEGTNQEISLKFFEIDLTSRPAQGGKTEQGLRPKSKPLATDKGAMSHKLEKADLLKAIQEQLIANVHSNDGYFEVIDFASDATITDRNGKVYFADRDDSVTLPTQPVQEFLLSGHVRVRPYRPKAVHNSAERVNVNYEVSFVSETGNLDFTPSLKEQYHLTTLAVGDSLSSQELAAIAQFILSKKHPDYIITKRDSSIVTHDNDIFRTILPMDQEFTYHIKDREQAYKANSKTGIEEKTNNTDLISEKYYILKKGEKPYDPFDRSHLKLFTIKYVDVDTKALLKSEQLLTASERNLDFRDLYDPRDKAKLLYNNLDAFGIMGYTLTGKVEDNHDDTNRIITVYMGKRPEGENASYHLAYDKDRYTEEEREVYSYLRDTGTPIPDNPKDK
Briefly: Inhibition of Streptococcus pyogenes UMAA2616 streptokinase assessed as plasmin activity in human plasma after 24 hrs by colorimetric analysis. The procedure, abridged:
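GAS culture grown 24 h with test compound (5 μM for ratio data); culture supernatant mixed with human plasma and resulting plasmin activity read as turnover of plasmin-specific chromogenic substrate at A405. Reported as SK activity relative to DMSO-treated control culture; IC50 taken as concentration giving 50% of maximal inhibition of SK expression; ± standard deviation.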

The next data set concerns Streptococcus pyogenes. Kind of data set: Growth inhibition of Streptococcus pyogenes UMAA2616 at 50 uM after 24 hrs relative to control. It is filed as organism-based.
The target in data set [1] is T2, Streptokinase (Streptococcus pyogenes) (UniProt P96471).
T2 sequence (whole entry): T1 sequence (P96471 whole entry)
Kind of data set: Inhibition of Streptococcus pyogenes UMAA2616 streptokinase assessed as plasmin activity in human plasma at 5 uM after 24 hrs by colorimetric analysis relative to control. Put shortly: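 GAS cultures incubated 24 hours with 5 μM compound. Culture supernatant was mixed with human plasma, and the resulting plasmin activity was followed by turnover of a plasmin-specific chromogenic substrate, read as absorbance at 405 nm. Value is the activity of the treated culture divided by that of a DMSO-treated control culture, ± standard deviation.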

Broadly, the IC50 is the midpoint of a concentration-inhibition curve. Regarding `C#CCOCCSc1nc2c(c(=O)n1CC=C)C(C)(C)Cc1ccc(N=[N+]=[N-])cc1-2`, the IC50 at Streptokinase is 190 nM. Moreover, the T/C in the data set with Streptococcus pyogenes came to 0.98; in data set [1] it was 0.3.

With `C=CCn1c(SCC)nc2c(c1=O)C(C)(C)Cc1ccc(OC)cc1-2`, the IC50 at Streptokinase was determined as 1300 nM. Besides, the results for the T/C (with Streptococcus pyogenes; in data set [1]) were 0.73 and 0.1, respectively.

`C#CCOCCSc1nc2c(c(=O)n1CC=C)C(C)(C)Cc1cc(OCCC3(C)N=N3)ccc1-2`: the IC50 at Streptokinase was found to be 330 nM. For the same molecule, the results for the T/C (with Streptococcus pyogenes; in data set [1]) were 1.07 and 0.49, respectively.

On to `C#CCSc1nc2c(c(=O)n1CC=C)C(C)(C)Cc1cc(OCCC3(C)N=N3)ccc1-2`, for which the T/C was found to be 0.96 with Streptococcus pyogenes and 1.07 in data set [1].

Consider `C#CCOCCSc1nc2c(c(=O)n1CC=C)C(C)(C)Cc1cc(C(=O)c3ccccc3)ccc1-2`, for which the IC50 at Streptokinase was 3800 nM. Also, the T/C in the data set with Streptococcus pyogenes amounted to 0.94; in data set [1] it was 0.51.

Take `C#CCOCCOc1ccc2c(c1)CC(C)(C)c1c-2nc(SCCC2(C)N=N2)n(CC=C)c1=O`: the T/C worked out at 1.01 in the data set on Streptococcus pyogenes and 0.71 in data set [1].

Regarding `C#CCOc1ccc2c(c1)CC(C)(C)c1c-2nc(SCCC2(C)N=N2)n(CC=C)c1=O`, the T/C is 1.02 with Streptococcus pyogenes and 0.89 in data set [1].

For `C#CCSc1nc2c(c(=O)n1CC=C)C(C)(C)Cc1cc(C(=O)c3ccccc3)ccc1-2`, the T/C in the data set with Streptococcus pyogenes was determined as 1.09; in data set [1], 0.77.

Values taken from ChEMBL document CHEMBL3124834, “Development of tag-free photoprobes for studies aimed at identifying the target of novel Group A Streptococcus antivirulence agents” (Bioorg Med Chem Lett, 2014).
